Assay results: ChEMBL document CHEMBL1134666, “Design, synthesis, and biological evaluation of novel nucleoside and nucleotide analogues as agents against DNA viruses and/or retroviruses” (J Med Chem, 2001)

Assays:
[1] = Maximum velocity constant of the rate of phosphorylation was determined against PRPP synthetase
[2] = test system: Thymidine kinase (Herpes simplex virus 1); test: Maximum velocity constant of the rate of phosphorylation was determined in the presence of HSV thymidine kinase
[3] = test system: Vero; test: Michaelis rate constant is determined by the Lineweaver and Burk method against Vero cell thymidine kinase; type: functional, cell-based; conditions: Chlorocebus sabaeus
[4] = biological target: T1, Adenosine deaminase (Bos taurus) (UniProt P56658); test: Maximum velocity constant against adenosine deaminase
T1 sequence (whole entry): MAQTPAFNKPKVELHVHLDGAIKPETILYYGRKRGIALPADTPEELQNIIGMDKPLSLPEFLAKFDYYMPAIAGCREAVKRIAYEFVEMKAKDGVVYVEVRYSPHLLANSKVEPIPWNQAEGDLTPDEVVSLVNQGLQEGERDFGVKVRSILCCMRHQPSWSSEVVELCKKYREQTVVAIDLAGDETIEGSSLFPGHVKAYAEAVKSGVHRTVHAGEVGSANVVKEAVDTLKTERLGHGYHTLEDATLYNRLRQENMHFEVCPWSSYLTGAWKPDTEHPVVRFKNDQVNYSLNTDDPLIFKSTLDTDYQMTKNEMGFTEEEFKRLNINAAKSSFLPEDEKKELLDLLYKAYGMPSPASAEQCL
Procedure, shortened: (§1)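 Calf mucosal adenosine deaminase in buffer solution. Reaction velocity measured as µmol/min per mg enzyme across substrate concentrations.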

[5] = Michaelis rate constant is determined by the Lineweaver and Burk method against PRPP synthetase
Procedure, shortened: (§2)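 PRPP synthetase (0.04 unit) in 10.0 mM potassium phosphate pH 8.0 with 5.0 mM MgCl2, 2.5 mM PRPP and substrate. Reaction linear; stopped with MeOH after 4 h. Diphosphate products quantified by anion-exchange HPLC.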

[6] = Maximum velocity constant of the rate of phosphorylation was determined against PRPP synthetase
Procedure, shortened: as §2

[7] = biological target: T1, Adenosine deaminase (Bos taurus); test: Maximum velocity constant of the rate of deamination was determined against adenosine deaminase
Procedure, shortened: as §1

[8] = test system: Thymidine kinase (Herpes simplex virus 1); test: Maximum velocity constant of the rate of phosphorylation was determined against HSV thymidine kinase

Q: For `Nc1ncnc2ncn(CCOCP(=O)(O)O)c12`, which Relative Vmax [1] is on record?
A: 0.013

Q: Which Relative Vmax [2] does the source give for `Nc1ncnc2c1ncn2COCCO` here?
A: < 3

Q: And the Km [3]?
A: > 3 µM

Q: And the Relative Vmax [4]?
A: 1.5

Q: With `Nc1ncnc2c1ncn2[C@@H]1O[C@H](COP(=O)(O)O)[C@@H](O)[C@H]1O` as the molecule, how does the Km [5] read?
A: 240 µM

Q: What about the Relative Vmax [6] of the same molecule?
A: 14

Q: With `Nc1ncnc2c1ncn2[C@@H]1O[C@H](CO)[C@@H](O)[C@@H]1O` as the molecule, how does the Relative Vmax [7] read?
A: 1

Q: What about the Km [3] of the same molecule?
A: 2.2 µM

Q: For `Nc1nc(O)c2c(ncn2COCCO)n1`, which Relative Vmax [8] is on record?
A: 28

Q: For `Nc1ncnc2ncn(COCCO)c12`, which Relative Vmax [7] is on record?
A: 1.5

Q: What about the Km [3] of the same molecule?
A: > 3 µM
